Seven compounds from ChEMBL document CHEMBL3616384, “Benzimidazole derivatives protect against cytokine-induced apoptosis in pancreatic β-Cells” (Bioorg Med Chem Lett, 2015) can be followed below.

Active and inactive are the calls of the source. No cut-off for these calls is given here.

Assay [1] in a line: (§1) Cytoprotective activity in rat INS-1E cells assessed as restoration of recombinant rat IL-1beta/recombinant mouse IFN-gamma and TNF-alpha-suppressed ATP level after 48 hrs by Cell Titer-Glo assay. It counts as functional, cell-based. As to conditions: for EC50: Rattus norvegicus, INS-1E, 48 h. An outline of the steps:
(§2)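 INS-1E rat insulinoma cells exposed 48 h to IL-1β 20 ng/mL, INF-γ 50 ng/mL and TNF-α 50 ng/mL, with or without increasing compound concentrations. Cellular ATP was measured as a viability surrogate and normalized to untreated controls.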
Background: ATP-based viability assays read luminescence as a measure of living cells.

A short description of assay [2]: (§3) Cytoprotective activity in rat INS-1E cells assessed as suppression of recombinant rat IL-1beta/recombinant mouse IFN-gamma and TNF-alpha-induced nitrite production after 48 hrs by Griess assay. The format is functional, cell-based. As to conditions: for IC50: Rattus norvegicus, INS-1E, 48 h. The procedure, abridged: (§4)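 Nitrite production was measured in INS-1E cells after 48 h with IL-1β 20 ng/mL, INF-γ 50 ng/mL and TNF-α 50 ng/mL plus increasing compound concentrations. Mean ± SD of 12 independent wells.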
In general terms: Nitrite, measured by Griess reagent, commonly stands in for NO production.

A short description of assay [3]: (§5) Cytoprotective activity in rat INS-1E cells assessed as suppression of recombinant rat IL-1beta/recombinant mouse IFN-gamma and TNF-alpha-induced caspase-3 expression after 48 hrs by Caspase-Glo 3/7 assay. It counts as functional, cell-based. As to conditions: for IC50: Rattus norvegicus, INS-1E, 48 h. An outline of the steps: (§6)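 INS-1E cells were given the 48 h cytokine cocktail (IL-1β 20 ng/mL, INF-γ 50 ng/mL, TNF-α 50 ng/mL) with rising compound concentrations. Caspase-3 activity, as a direct apoptosis readout, was normalized to untreated controls. Mean ± SD of 12 independent wells.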

For assay [4], the system named is INS-1E. Nature of the assay: (§7) Cytoprotective activity in rat INS-1E cells assessed as increase in recombinant rat IL-1beta/recombinant mouse IFN-gamma and TNF-alpha-suppressed glucose-stimulated insulin secretion preincubated for 48 hrs followed by KRBH buffer addition without glucose for 2 hrs and subsequently incubated with KRBH buffer in presence of glucose for 1 hr by ELISA. The format is functional, cell-based. An outline of the steps:
(§8)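 Cytokine-exposed INS-1E cells (48 h; IL-1β 20 ng/mL, INF-γ 50 ng/mL, TNF-α 50 ng/mL) were co-treated with a compound dose series, and glucose-stimulated insulin secretion was measured. EC50 and maximum activity were derived from the dose-response. Mean ± SD of 2 independent experiments.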
In general terms: In an ELISA, binding on a coated surface is turned into a signal by an enzyme label.

Assay [5] concerns INS-1E. The assay can be described thus: Cytoprotective activity in rat INS-1E cells assessed as restoration of recombinant rat IL-1beta/recombinant mouse IFN-gamma and TNF-alpha-suppressed ATP level at 2 uM after 48 hrs by Cell Titer-Glo assay. The format is functional, cell-based. The procedure, abridged: as §2
Assay [6] deals with INS-1E. The description is as §1. The format is functional, cell-based. The procedure, abridged: as §2
For assay [7], the system named is INS-1E. The assay is described as §3. The format is functional, cell-based. The procedure, abridged:
as §4

A short description of assay [8]: Cytoprotective activity in rat INS-1E cells assessed as increase in recombinant rat IL-1beta/recombinant mouse IFN-gamma and TNF-alpha-suppressed glucose-stimulated insulin secretion at 5 uM preincubated for 48 hrs followed by KRBH buffer addition without glucose for 2 hrs and subsequently incubated with KRBH buffer in presence of glucose for 1 hr by ELISA relative to control. It counts as functional. The procedure, abridged: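 After 48 h exposure to the cytokine cocktail (IL-1β 20 ng/mL, INF-γ 50 ng/mL, TNF-α 50 ng/mL) with 5 µM compound added, INS-1E insulin secretion was measured at low (2) and high (16) glucose. Results are compared with untreated and no-cytokine cells. Mean ± SD of 2 independent experiments.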

In assay [9] the test system is INS-1E. The assay is described as §5. It counts as functional, cell-based. An outline of the steps:
as §6

Assay [10] can be described thus: as §7. It counts as functional, cell-based. The conditions noted are these: for EC50: Rattus norvegicus, INS-1E. An outline of the steps:
as §8

For the compound `COc1ccc(/C=N/NC(=O)c2ccc(-c3nc4cc(C)c(C)cc4[nH]3)cc2)c(O)c1`, in assay [1], the “%max” value is given as 54% and the 50% effective concentration (EC50) (usually the concentration that produces a half-maximal response) is 29.3 µM. Besides, in assay [2], the “%max” value came to 18% and the 50% inhibitory concentration (IC50) – broadly, the concentration needed to halve the response being measured – is above 30 µM. For the same compound, in assay [3], the “%max” value came out at 15% and the concentration for half-maximal inhibition (IC50) was above 30 µM. For the same compound, in the assay with INS-1E [4], the “%max” value is “inactive”.
In the case of `Cc1cc2nc(-c3ccc(C(=O)N/N=C/c4cc(O)c(O)c(O)c4)cc3)[nH]c2cc1C`, the outcome in the assay on INS-1E [5] was Active. Besides, the “%max” value in assay [1] worked out at 98%; in assay [2] it was 85%; in [3] it was 68%; in [10], 91%. Further, the figures for the 50% effective concentration (EC50) in assay [1] and in assay [10] were 0.968 µM and 5.41 µM, respectively. For the same compound, the Activity result in the assay with INS-1E [6], in the assay on INS-1E [7], in the assay on INS-1E [9] and with INS-1E [4] was “Dose-dependent effect” in each case. Besides, the IC50 was found to be 9.47 µM in [2] and 18.5 µM in [3]. In addition, the “fold change (FC)” value in assay [8] is above 3.
As for `Cc1cc2nc(-c3ccc(C(=O)N/N=C/c4ccc(O)cc4O)cc3)[nH]c2cc1C`, the “%max” value in assay [1] was 86%; in assay [2], 72%; in [3], 75%; in assay [10], 64%. For the same compound, in [1], the EC50 turned out to be 7.28 µM. In addition, the figures for the IC50 in assay [2] and in [3] were 17.5 µM and 16.4 µM, respectively.
Turning to `COc1ccc(O)c(/C=N/NC(=O)c2ccc(-c3nc4cc(C)c(C)cc4[nH]3)cc2)c1`, in assay [1], the “%max” value amounted to 61% and the concentration giving a half-maximal response (EC50) amounted to 25.3 µM. For the same compound, in assay [2], the “%max” value is reported as 20% and the IC50 was above 30 µM. For the same compound, in [3], the “%max” value worked out at 12% and the IC50 is above 30 µM. Besides, the “%max” value with INS-1E [4] is “inactive”.
In the case of `Cc1cc2nc(-c3ccc(C(=O)N/N=C/c4cccc(O)c4O)cc3)[nH]c2cc1C`, the “%max” value in assay [1] worked out at 89%; in assay [2], 79%; in assay [3] it was 82%; in assay [10] it was 84%. Moreover, the EC50 in [1] was 3.17 µM; in [10], 8.32 µM. Besides, the Activity result with INS-1E [6], with INS-1E [7], in the assay on INS-1E [9] and in the assay with INS-1E [4] was “Dose-dependent effect” in each case. Also, the IC50 came to 11.4 µM in [2] and 9.48 µM in assay [3].
For `Cc1cc2nc(-c3ccc(C(=O)N/N=C/c4cc(O)ccc4O)cc3)[nH]c2cc1C`, the “%max” value in [1] came to 93%; in assay [2] it was 71%; in assay [3] it was 84%; in assay [10], 71%. Further, the EC50 was found to be 2.57 µM in [1] and 13.3 µM in assay [10]. The Activity result in the assay with INS-1E [6], with INS-1E [7], in the assay with INS-1E [9] and in the assay on INS-1E [4] was “Dose-dependent effect” in each case. The values for the IC50 in assay [2] and in [3] were 17.3 µM and 8.81 µM, respectively.
In the case of `Cc1cc2nc(-c3ccc(C(=O)N/N=C/c4ccc(O)c(O)c4)cc3)[nH]c2cc1C`, the “%max” value amounted to 73% in assay [1], 68% in assay [2], 22% in assay [3] and 53% in assay [10]. The concentration for a half-maximal effect (EC50) in assay [1] turned out to be 16.7 µM. The concentration for half-maximal inhibition (IC50) in assay [2] was 17.6 µM; in assay [3] it was above 30 µM.
